Bioassay records: PubChem BioAssay, Johns Hopkins Ion Channel Center
KCNQ1 act: potentiators or activators of human KCNQ1 potassium channel. P51787. CHO-K1 KCNQ1, thallium flux FluxOR fluorescence; hits give high values. B-score at 10 µM. actives 0.35% (n = 310,000);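 active means fluorescence ratio B-score, a plate-corrected score, at least three library SD, with initial intensity B-score within 5 SD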
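Schedule – 37 °C overnight plating, 90-min dark dye load, 20-min compound pretreatment · System – stable KCNQ1 CHO-K1 line · Probe or stimulus – thallium- and potassium-containing depolarizing buffer · Measured by – kinetic FluxOR fluorescence, 10 s baseline plus 110 s post-stimulus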
hERG protect: hERG (human) protection from proarrhythmic block | Q12809 | CHO-hERG, FluxOR thallium flux, dofetilide IC70 present | activation (rescue from dofetilide block), less the hit threshold, % at 10 µM | actives 0.51% (n = 310,000);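 active means activation above the mean of controls blocked by dofetilide plus 5 SD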;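 further: thallium influx through hERG after potassium depolarization seen as dye fluorescence rise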
KCNK3 block: human KCNK3 channel inhibition, primary screen; O14649; CHO-KCNK3 thallium flux, FluxOR fluorescence; hits give low values; actives 0.84% (n = 340,000); B-score at 10 µM;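 active means B-score under library mean minus 4 SD, starting fluorescence ratio at most library mean plus 5 SD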;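 further: more negative B-score means stronger inhibition of thallium flux through KCNK3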
Kir21 inh: inhibitors of mouse Kir2.1 inward-rectifier potassium channel; HEK293-Kir2.1, FluxOR thallium flux fluorescence; hits give low values; P35561; AID 1672; B-score at 10 µM; actives 0.85% (n = 310,000);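 active means fluorescence ratio B-score at or below minus 3 SD of library scores, with starting-brightness B-score within 2 SD, cut at about -4.2 in these data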;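 further: channel flux triggered by added potassium and thallium sulfate stimulus; B-score of peak minus minimum fluorescence over baseline after thallium stimulus; more negative B-score means stronger Kir2.1 block with less thallium influx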
KCNK9 block: human KCNK9 channel inhibition; HEK293 KCNK9, FluxOR thallium flux fluorescence; hits give low values; B-score at 10 µM; actives 1.2% (n = 310,000); Q9NPC2;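 active means ratio B-score over 3 SD below the library mean, with starting fluorescence within 5 SD of its mean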;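 further: negative B-score means less thallium flux so channel inhibition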
Target sequence (Q9NPC2 whole entry, looked up): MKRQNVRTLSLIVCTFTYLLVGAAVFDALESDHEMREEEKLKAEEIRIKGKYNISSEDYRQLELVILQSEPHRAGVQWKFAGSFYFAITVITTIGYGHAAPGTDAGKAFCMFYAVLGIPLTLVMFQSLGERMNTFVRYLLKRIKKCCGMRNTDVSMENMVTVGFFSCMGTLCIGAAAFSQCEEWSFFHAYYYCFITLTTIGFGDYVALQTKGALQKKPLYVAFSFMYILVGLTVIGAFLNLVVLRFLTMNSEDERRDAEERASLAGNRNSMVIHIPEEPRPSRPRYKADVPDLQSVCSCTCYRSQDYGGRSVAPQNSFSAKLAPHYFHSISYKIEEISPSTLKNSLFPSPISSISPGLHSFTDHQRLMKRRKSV
KCNQ1 inh: blocks the human KCNQ1 potassium channel; P51787; CHO-K1 KCNQ1, FluxOR thallium flux fluorescence; hits give high values; B-score at 10 µM; actives 1.3% (n = 310,000); AID 2642;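 active means compounds whose thallium flux B-score, printed positive for inhibition, exceeds three library SD while starting fluorescence stays within three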;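 further: channel opened by potassium depolarization with thallium stimulus after 20 min compound exposure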
Numbers without * were called inactive; i = inactive; nt = no result shown. An excerpt weighted towards active compounds, which were near 3.7% of everything screened.

SMILES	KCNQ1 act	hERG protect	KCNK3 block	Kir21 inh	KCNK9 block	KCNQ1 inh
Cc1ccc(NC(=O)c2ccc3ccccc3n2)nc1	i	-14	i	0.78	i	i
CCOC(=O)C(=O)NC1CC=CCC1c1ccc2c(c1)OCO2 (stereo unspecified)	nt	nt	i	nt	nt	nt
COc1ccc(NC(=O)/C(Cl)=C(/Cl)S(=O)(=O)Cc2ccccc2)cn1	i	-19	i	-5*	i	i
Cc1ccc(C)c(NC(=O)C(=O)NCC2CCCN2S(=O)(=O)c2cccs2)c1 (stereo unspecified)	i	-17	i	-0.07	-7.2*	i
CCOC(=O)CSc1nnc(CNc2ccc(Cl)cc2)n1Cc1ccccc1	i	-15	i	-2.5	i	8*
CCOc1cccc(Oc2ccc(C(F)(F)F)cn2)c1	i	-4	i	-1.5	-7.9*	i
Cc1ccc(NC(=S)NC(=O)c2ccc(Br)o2)c(C)c1	i	0	i	-1.6	i	i
CC(O)CNc1nc(Cl)c(C#N)s1 (stereo unspecified)	i	-7	i	0.13	i	i
FC(F)(F)c1cccc(CN2CCC(c3cc(-c4cccs4)n[nH]3)CC2)c1	i	-18	i	-0.57	i	i
Cc1ccc(NC(=O)C2CC(=O)N(Cc3ccco3)C2)cc1 (stereo unspecified)	i	-5	i	0.63	i	i
CCCCn1nnc(NC(=O)c2ccc(-c3ccccc3[N+](=O)[O-])o2)n1	i	-31	i	0.03	i	i
Cc1ccc(OCC(O)CN2CCc3ccccc3C2)c(C)c1 (stereo unspecified)	i	-8	i	-7.9*	i	i
Clc1ccc(-c2csc(N3CCOCC3)n2)cc1	i	-9	i	-0.11	i	i
NC(=O)c1ccsc1NC(=O)c1ccc(S(=O)(=O)N2CCCc3ccccc32)cc1	i	-8	i	1.1	i	i
CCN(c1ccc(F)cc1)S(=O)(=O)c1cccc2nsnc12	i	-5	i	-5.5*	i	i
CC1COCC(C)N1C1=C(Cl)C(=O)c2ccccc2C1=O (stereo unspecified)	nt	nt	-10*	nt	nt	nt
CC(=O)C1=NN(c2ccccc2)C(c2cccs2)N1c1ccccc1 (stereo unspecified)	i	-9	nt	0.24	-7.6*	8*
O=C1C2C3CCC(C3NCc3ccccc3)C2C(=O)N1Cc1ccccc1 (stereo unspecified)	i	-23	i	-1.7	i	6*
COc1ccc(/C=C2\SC(=O)NC2=S)cc1OC	12*	5.7*	i	-1.1	i	i
CCN1CCc2c(sc(NC(=O)c3ccc4ccccc4c3)c2C(N)=O)C1	i	-29	i	-2.4	-6.8*	i
Cc1[nH]n2c(=O)cc(-c3ccc([N+](=O)[O-])cc3)nc2c1-c1ccccc1	i	-8	i	-0.14	i	7*
Cc1ccc(S(=O)(=O)N2C[C@@H]3[C@H]4CC[C@H](C4)[C@@H]3[C@@H](C)[C@H]2C#N)cc1	nt	nt	i	nt	nt	nt
OC(COC(c1ccccc1)c1ccccc1)CN1CCc2ccccc2C1 (stereo unspecified)	i	-7	i	-3.7	i	i
Cc1cccc(NC(=S)NC(=O)c2ccc(Br)o2)c1C	i	46*	i	0.37	i	i
Cc1ccc(NC(=O)C(=O)NNC(=O)c2cccs2)cc1	40*	20*	i	1.5	i	i
SMILES	KCNQ1 act	hERG protect	KCNK3 block	Kir21 inh	KCNK9 block	KCNQ1 inh
COc1ccccc1Nc1nc(-c2cccc([N+](=O)[O-])c2)cs1	i	-5	i	1.9	i	i
CCOc1ccc(-n2cc(-c3ccccc3)c3c(=S)nc[nH]c32)cc1	39*	-2	i	0.67	i	i
CCc1nnc(NC(=O)CSc2nnc(C)c(=O)n2N)s1	i	-7	i	-1.8	i	i
CC(=O)Nc1nc2c(F)cccc2s1	18*	3	i	0.33	i	i
COc1ccc(C2CC(=O)Oc3c(C(CCN4CCCC(C)C4)c4ccc(N(C)C)cc4)c(OC)cc(OC)c32)cc1 (stereo unspecified)	i	-10	i	0.53	i	7*
CCOc1ccc(N(CC(=O)N2CCN(c3ccccc3OC)CC2)S(=O)(=O)c2ccc(C)cc2)cc1	i	-11	i	1.2	i	9*
CC(OC(=O)c1ccccc1Oc1ccccc1)C(=O)NC1CC1 (stereo unspecified)	i	-17	i	-1.3	i	i
CC(=O)Nc1cc(-c2nn3c(C)nnc3s2)ccc1C	i	-9	i	-0.23	i	i
Cc1cc(C(=O)COc2cc(F)ccc2[N+](=O)[O-])c(C)n1C1CC1	i	34*	i	-2.5	i	i
Cc1ccc(C)c(N2CCN(C(=O)c3cc4sccc4n3C)CC2)c1	i	-15	i	-0.09	i	i
O=C(c1ccccc1)c1ccc(OCC(O)CNC2CCCc3ccccc32)cc1 (stereo unspecified)	i	-14	i	-6.2*	i	i
Cc1ccc(CNC(=O)CNC(=O)[C@@H]2Cc3ccccc3CN2C(=O)OC(C)(C)C)cc1	i	-10	i	0.02	i	i
Cc1cc(NC(=O)COC(=O)c2nccnc2N)n(-c2ccccc2)n1	i	-14	i	2	i	i
CC1CCN(C(=O)c2[nH]cnc2C(=O)Nc2ccc(Cl)cc2)CC1	nt	nt	i	nt	nt	nt
COc1ccc(CCN2CC(C(=O)NCCN3CCOC3=O)CCC2=O)cc1 (stereo unspecified)	i	-8	i	0.23	i	i
Cc1cccc(NC(=S)NNC(=O)c2cc3c(s2)CCC(C)C3)c1C (stereo unspecified)	11*	-12	i	1.3	i	i
Cc1ccccc1C(=O)NCC(=O)NCC1(N2CCOCC2)CCCCC1	i	-9	i	0.99	i	i
COC(=O)c1c(NC(=O)C(C)(C)C)csc1C	i	8.2*	i	-0.36	i	i
Cc1ccc(-n2cc(C(=O)c3cc(Cl)ccc3O)cc(C#N)c2=O)cc1	i	-8	i	-0.46	i	i
CCOC(=O)/C=C/C(=O)Nc1cccc([N+](=O)[O-])c1	i	-11	i	-6.2*	i	i
O=C(COC(=O)COc1ccccc1[N+](=O)[O-])NC1CCCCC1	nt	nt	i	nt	nt	nt
Cc1c(C)n(Cc2ccccc2)c2ccc(C(=O)OCCCN(C)C)cc12	i	-14	i	-12*	i	i
CCc1ccccc1NC(=O)CNC(=O)CCNC(=O)Nc1ccccc1	nt	nt	i	nt	nt	nt
CCCCn1nc(C(=O)N[C@@H](CCSC)c2nc3ccccc3[nH]2)c2ccccc2c1=O	i	-4	i	-0.74	-7.5*	i
